This is an account of results in ChEMBL document CHEMBL1141286, “Benzochromenones from the marine crinoid Comantheria rotula inhibit hypoxia-inducible factor-1 (HIF-1) in cell-based reporter assays and differentially suppress the growth of certain tumor cell lines” (J Nat Prod, 2007).

Molecules are shown by their SMILES. The source made the active and inactive calls. No cut-off for these calls is given here.

The term IC50 denotes the concentration that gives 50% inhibition. In general, inhibition refers to how much of the control response was suppressed.

Experiment [1] has as its system T47D. The experiment can be described thus: Inhibition of hypoxia induced VEGF protein secretion in human T47D cells at 10 uM after 16 hrs by ELISA. It counts as functional. Further details: scale not given: the % may be the effect or the level left. In short, it runs like this:
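Exponentially growing T47D cells exposed to hypoxia (1% O2) with compound (10 μM) for 16 hr; secreted VEGF protein in conditioned media by ELISA, normalized to protein in cell lysates (micro BCA).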

Experiment [2] deals with T47D. Nature of the experiment: Inhibition of 1,10-phenanthroline-induced VEGF protein secretion in human T47D cells at 10 uM after 16 hrs by ELISA. It counts as functional, cell-based. The method in brief:
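T47D cells stimulated with 1,10-phenanthroline, compound at 10 μM; secreted VEGF in conditioned media by ELISA, normalized to cell-lysate protein.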
(ELISA stands for enzyme-linked immunosorbent assay.)

For experiment [3], the target named is Hypoxia inducible factors; HIF-1-alpha, HIF-2-alpha (Homo sapiens, UniProt Q16665+Q99814). Nature of the experiment: Inhibition of HIF1 activation in human T47D cells by TK-luciferase assay. It counts as cell-based. In short, it runs like this: (§1)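 HIF-1 reporter (pHRE-TK-Luc) assays in transfected PC-3 or T47D cells; HIF-1 induced by hypoxia or by the hypoxia mimetic 1,10-phenanthroline (10 μM); compounds at half-log concentrations; luciferase activity measured; IC50 from experiments in triplicate.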

Experiment [4] in a line: Inhibition of 1,10-phenanthroline-induced HIF1 activation in T47D cells by TK-luciferase assay. The note with it: Homo sapiens. It counts as cell-based. The method in brief: as §1
Experiment [5] can be described thus: Inhibition of 1,10-phenanthroline-induced HIF1 activation in PC3 cells by TK-luciferase assay. It counts as cell-based. The note with it: Homo sapiens, PC-3. The method in brief:
as §1

The nature of experiment [6]: Inhibition of HIF1 activation in PC3 cells by TK-luciferase assay. It counts as cell-based. The following applies: Homo sapiens, PC-3. The method in brief: as §1
Experiment [7] in a line: Inhibition of luciferase at 30 uM. In short, it runs like this:
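Purified recombinant firefly luciferase (QuantiLum, 46.8 μg mL−1) mixed with compound in passive lysis buffer containing BSA (1 mg mL−1); equal volume of luciferase substrate added, light output read; percentage inhibition relative to DMSO control; concentration-response curves up to 30 μM.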

Experiment [8] in a line: DPPH radical scavenging activity relative to Trolox. It counts as functional. Further details: concentration or dose not given beside the values. The method in brief: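 Compounds were made up as DMSO stocks and diluted in isopropanol to a final 10 μM. Each was mixed with DPPH in isopropanol at 10 μM or 30 μM DPPH, and absorbance was read at 515 nm. Scavenging was calculated as [1 − OD515(compound)/OD515(control)] × 100, then expressed as a percentage of Trolox activity. One experiment was run in triplicate.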
On the technique in general: The DPPH test is a chemical assay of radical scavenging.

`CCCc1cc(=O)c2c(O)cc3cc(O)cc(OC)c3c2o1` [COMAPARVIN]: the Activity in experiment [1] was 27%. Besides, the outcome in experiment [2] was inactive. Moreover, the IC50 in experiment [3] is 3 µM; in experiment [4], 3 µM; in experiment [5], above 10 µM; in experiment [6], above 10 µM.
Regarding `CCCc1cc(=O)c2c(OC)c3c(OC)cc(O)cc3cc2o1` [NEOCOMANTHERIN], the outcome in experiment [2] was inactive. The inhibition in experiment [7] came out at 48%. The Activity in experiment [8] was 40%. For the same molecule, the IC50 in experiment [3] worked out at 2.7 µM; in experiment [4], 1.9 µM; in experiment [5], 3.7 µM; in experiment [6] it was 3.2 µM.
